# pIC50: −log10 of the molar value.
# Tests used:
# [1] = tested on: Human immunodeficiency virus 1; assay: Antiviral activity against HIV-1 NL4-3 infected in human MT4 cells assessed as reduction in p24 gag protein incubated for 4 days by ELISA; assay type: functional, organism-based; settings: Human immunodeficiency virus 1, NL4-3, MT4, 96 h; for pIC50: read-out: IC50; for IC50: read-out: pIC50 (converted)
# How it was run: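 MT-4 cells infected with HIV-1 NL4-3 at MOI 0.01, serial compound concentrations, in 96-well format. Supernatant p24 antigen measured by capture ELISA on day 4 post-infection. IC50 is the concentration that inhibits NL4-3 replication by 50%. Bevirimat run in parallel as the reference.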
# MT4 = assay: Cytotoxicity against human MT4 cells assessed as reduction in cell viability incubated for 2 days by CytoTox-Glo cytotoxicity assay; assay type: cell-based; settings: mt4, 48 h, time 2 day
# How it was run: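 Mock-infected MT-4 cells cultured 2 days with a range of compound concentrations. Viability measured by CytoTox-Glo, following the kit protocol, as percent viable cells. CC50 is the concentration giving a 50% reduction in cell viability.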
# [2] = tested on: Human immunodeficiency virus 1; assay: Potency index, ratio of IC50 for bevirimat to IC50 for test compound for antiviral activity against HIV-1 NL4-3 infected in human MT4 cells assessed as reduction in p24 gag protein incubated for 4 days by ELISA; assay type: functional; settings: time 4 day
# How it was run: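 MT-4 cells infected with HIV-1 NL4-3 at MOI 0.01 and cultured with the test compounds. Bevirimat was run in parallel as the reference control. Supernatant p24 was measured on day 4 post-infection by antigen-capture ELISA. IC50 is the concentration that inhibits NL4-3 replication by 50%. The index is the bevirimat IC50 divided by the test-compound IC50.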
Compound,pIC50 [1],IC50 [1] [nM],CC50 (MT4) [nM],Ratio IC50 [2]
C=C(C)[C@@H]1CC[C@]2(C(=O)N3CCN(C(=O)/C=C/c4cccc(O)c4)CC3)CC[C@]3(C)[C@H](CC[C@@H]4[C@@]5(C)CC[C@H](OC(=O)CC(C)(C)C(=O)O)C(C)(C)[C@@H]5CC[C@]43C)[C@@H]12,7.28,52.5,> 2000,
C=C(C)[C@@H]1CC[C@]2(C(=O)N3CCN(C(=O)/C=C/c4cccc(OCOC)c4)CC3)CC[C@]3(C)[C@H](CC[C@@H]4[C@@]5(C)CC[C@H](OC(=O)CC(C)(C)C(=O)O)C(C)(C)[C@@H]5CC[C@]43C)[C@@H]12,7.05,89.1,> 2000,
C=C(C)[C@@H]1CC[C@]2(C(=O)NCCCNC(=O)/C=C/c3ccc4c(c3)OCO4)CC[C@]3(C)[C@H](CC[C@@H]4[C@@]5(C)CC[C@H](OC(=O)CC(C)(C)C(=O)O)C(C)(C)[C@@H]5CC[C@]43C)[C@@H]12,7.77,17,> 2000,
C=C(C)[C@@H]1CC[C@]2(C(=O)OCCCOC(=O)/C=C/c3ccc(OC)cc3)CC[C@]3(C)[C@H](CC[C@@H]4[C@@]5(C)CC[C@H](OC(=O)CC(C)(C)C(=O)O)C(C)(C)[C@@H]5CC[C@]43C)[C@@H]12,6.07,851,> 2000,
C=C(C)[C@@H]1CC[C@]2(C(=O)N3CCN(C(=O)/C=C/c4ccc(O)c(O)c4)CC3)CC[C@]3(C)[C@H](CC[C@@H]4[C@@]5(C)CC[C@H](OC(=O)CC(C)(C)C(=O)O)C(C)(C)[C@@H]5CC[C@]43C)[C@@H]12,,,> 2000,2
C=C(C)[C@@H]1CC[C@]2(C(=O)N3CCN(C(=O)/C=C/c4ccc5[nH]ccc5c4)CC3)CC[C@]3(C)[C@H](CC[C@@H]4[C@@]5(C)CC[C@H](OC(=O)CC(C)(C)C(=O)O)C(C)(C)[C@@H]5CC[C@]43C)[C@@H]12,7.30,50.1,> 2000,
C=C(C)[C@@H]1CC[C@]2(C(=O)N3CCN(C(=O)/C=C/c4cccs4)CC3)CC[C@]3(C)[C@H](CC[C@@H]4[C@@]5(C)CC[C@H](OC(=O)CC(C)(C)C(=O)O)C(C)(C)[C@@H]5CC[C@]43C)[C@@H]12,7.49,32.4,> 2000,
C=C(C)[C@@H]1CC[C@]2(C(=O)N3CCN(C(=O)c4cc5cc(OC)ccc5[nH]4)CC3)CC[C@]3(C)[C@H](CC[C@@H]4[C@@]5(C)CC[C@H](OC(=O)CC(C)(C)C(=O)O)C(C)(C)[C@@H]5CC[C@]43C)[C@@H]12,7.28,52.5,> 2000,
C=C(C)[C@@H]1CC[C@]2(C(=O)N3CCN(C(=O)/C=C/c4ccc5occc5c4)CC3)CC[C@]3(C)[C@H](CC[C@@H]4[C@@]5(C)CC[C@H](OC(=O)CC(C)(C)C(=O)O)C(C)(C)[C@@H]5CC[C@]43C)[C@@H]12,6.82,151,> 2000,
C=C(C)[C@@H]1CC[C@]2(C(=O)N3CCN(C(=O)/C=C/c4ccc5c(c4)CCO5)CC3)CC[C@]3(C)[C@H](CC[C@@H]4[C@@]5(C)CC[C@H](OC(=O)CC(C)(C)C(=O)O)C(C)(C)[C@@H]5CC[C@]43C)[C@@H]12,7.17,67.6,> 2000,
C=C(C)[C@@H]1CC[C@]2(C(=O)N3CCN(C(=O)/C(C)=C/c4ccc5c(c4)OCO5)CC3)CC[C@]3(C)[C@H](CC[C@@H]4[C@@]5(C)CC[C@H](OC(=O)CC(C)(C)C(=O)O)C(C)(C)[C@@H]5CC[C@]43C)[C@@H]12,7.24,57.5,> 2000,
C=C(C)[C@@H]1CC[C@]2(C(=O)OCCCN3CCN(c4cc(NCc5ccccc5)ncn4)CC3)CC[C@]3(C)[C@H](CC[C@@H]4[C@@]5(C)CC[C@H](OC(=O)CC(C)(C)C(=O)O)C(C)(C)[C@@H]5CC[C@]43C)[C@@H]12,6.37,,> 2000,
C=C(C)[C@@H]1CC[C@]2(C(=O)N3CCN(C(=O)/C=C/c4ccc(OCOC)cc4)CC3)CC[C@]3(C)[C@H](CC[C@@H]4[C@@]5(C)CC[C@H](OC(=O)CC(C)(C)C(=O)O)C(C)(C)[C@@H]5CC[C@]43C)[C@@H]12,6.70,200,> 2000,
C=C(C)[C@@H]1CC[C@]2(C(=O)N3CCN(C(=O)/C=C/c4ccc5c(c4)OCO5)CC3)CC[C@]3(C)[C@H](CC[C@@H]4[C@@]5(C)CC[C@H](OC(=O)CC(C)(C)C(=O)O)C(C)(C)[C@@H]5CC[C@]43C)[C@@H]12,,,> 2000,2
C=C(C)[C@@H]1CC[C@]2(C(=O)N3CCN(C(=O)/C=C/c4ccc(OC)cc4)CC3)CC[C@]3(C)[C@H](CC[C@@H]4[C@@]5(C)CC[C@H](OC(=O)CC(C)(C)C(=O)O)C(C)(C)[C@@H]5CC[C@]43C)[C@@H]12,7.12,75.9,> 2000,
C=C(C)[C@@H]1CC[C@]2(C(=O)N3CCN(C(=O)/C=C/c4cc(OC)c(OC)c(OC)c4)CC3)CC[C@]3(C)[C@H](CC[C@@H]4[C@@]5(C)CC[C@H](OC(=O)CC(C)(C)C(=O)O)C(C)(C)[C@@H]5CC[C@]43C)[C@@H]12,7.39,40.7,> 2000,
C=C(C)[C@@H]1CC[C@]2(C(=O)N3CCN(C(=O)/C=C/c4ccc(O)c(OCc5cccc(Cl)c5)c4)CC3)CC[C@]3(C)[C@H](CC[C@@H]4[C@@]5(C)CC[C@H](OC(=O)CC(C)(C)C(=O)O)C(C)(C)[C@@H]5CC[C@]43C)[C@@H]12,6.72,,> 2000,
C=C(C)[C@@H]1CC[C@]2(C(=O)N3CCN(c4cc(NCc5ccccc5)ncn4)CC3)CC[C@]3(C)[C@H](CC[C@@H]4[C@@]5(C)CC[C@H](OC(=O)CC(C)(C)C(=O)O)C(C)(C)[C@@H]5CC[C@]43C)[C@@H]12,7.43,,> 2000,
C=C(C)[C@@H]1CC[C@]2(C(=O)N3CCN(CCCCC(=O)N4CCN(c5cc(NCc6ccccc6)ncn5)CC4)CC3)CC[C@]3(C)[C@H](CC[C@@H]4[C@@]5(C)CC[C@H](OC(=O)CC(C)(C)C(=O)O)C(C)(C)[C@@H]5CC[C@]43C)[C@@H]12,7.92,,> 2000,
C=C(C)[C@@H]1CC[C@]2(C(=O)N3CCNCC3)CC[C@]3(C)[C@H](CC[C@@H]4[C@@]5(C)CC[C@H](Oc6ccc(O)c(O)c6)C(C)(C)[C@@H]5CC[C@]43C)[C@@H]12,6.31,490,> 2000,
C=C(C)[C@@H]1CC[C@]2(C(=O)N3CCN(C(=O)/C=C/c4ccc(Cl)cc4)CC3)CC[C@]3(C)[C@H](CC[C@@H]4[C@@]5(C)CC[C@H](OC(=O)CC(C)(C)C(=O)O)C(C)(C)[C@@H]5CC[C@]43C)[C@@H]12,6.44,363,> 2000,
C=C(C)[C@@H]1CC[C@]2(C(=O)N3CCN(C(=O)/C=C/c4csc5ccccc45)CC3)CC[C@]3(C)[C@H](CC[C@@H]4[C@@]5(C)CC[C@H](OC(=O)CC(C)(C)C(=O)O)C(C)(C)[C@@H]5CC[C@]43C)[C@@H]12,6.74,182,> 2000,
C=C(C)[C@@H]1CC[C@]2(C(=O)N3CCN(C(=O)/C=C/c4c[nH]c5ccccc45)CC3)CC[C@]3(C)[C@H](CC[C@@H]4[C@@]5(C)CC[C@H](OC(=O)CC(C)(C)C(=O)O)C(C)(C)[C@@H]5CC[C@]43C)[C@@H]12,7.16,69.2,> 2000,
C=C(C)[C@@H]1CC[C@]2(C(=O)N3CCN(C(=O)/C(=C/c4ccc5c(c4)OCO5)CC)CC3)CC[C@]3(C)[C@H](CC[C@@H]4[C@@]5(C)CC[C@H](OC(=O)CC(C)(C)C(=O)O)C(C)(C)[C@@H]5CC[C@]43C)[C@@H]12,6.89,129,> 2000,
C=C(C)[C@@H]1CC[C@]2(C(=O)N3CCN(C(=O)/C=C/c4ccc5c(c4)OC(F)(F)O5)CC3)CC[C@]3(C)[C@H](CC[C@@H]4[C@@]5(C)CC[C@H](OC(=O)CC(C)(C)C(=O)O)C(C)(C)[C@@H]5CC[C@]43C)[C@@H]12,6.23,589,> 2000,
C=C(C)[C@@H]1CC[C@]2(C(=O)OCCCNc3nccs3)CC[C@]3(C)[C@H](CC[C@@H]4[C@@]5(C)CC[C@H](OC(=O)CC(C)(C)C(=O)O)C(C)(C)[C@@H]5CC[C@]43C)[C@@H]12,7.41,38.9,> 2000,
C=C(C)[C@@H]1CC[C@]2(C(=O)N3CCN(C(=O)/C=C/c4cccc(OC)c4)CC3)CC[C@]3(C)[C@H](CC[C@@H]4[C@@]5(C)CC[C@H](OC(=O)CC(C)(C)C(=O)O)C(C)(C)[C@@H]5CC[C@]43C)[C@@H]12,6.82,151,> 2000,
C=C(C)[C@@H]1CC[C@]2(C(=O)N3CCN(C(=O)/C=C/c4ccccc4OC)CC3)CC[C@]3(C)[C@H](CC[C@@H]4[C@@]5(C)CC[C@H](OC(=O)CC(C)(C)C(=O)O)C(C)(C)[C@@H]5CC[C@]43C)[C@@H]12,6.77,170,> 2000,
